# A selection: hits, their analogues and other compounds. The true share with any hit is near 1.7%.
# DNMT1 inh: inhibitors of human DNMT1. 360,000 tested, 0.83% active. DNMT1 molecular beacon, Hinp1I cleavage, fluorescence. inhibition (reported as % activation of signal), % at 10 µM. P26358; in the data active = inhibition above about 50%
# STEP block: STEP (human) phosphatase inhibition; P54829; recombinant STEP, OMFP fluorogenic substrate, fluorescence; inhibition, % at 20 µM; 360,000 tested, 0.25% active;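 active = inhibition at 20 µM, scaled per plate between control wells, above about 37%, limit read from the data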;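 also: 0% = DMSO with enzyme and substrate and 100% = substrate only without enzyme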
# Target sequence (P54829 whole entry, looked up): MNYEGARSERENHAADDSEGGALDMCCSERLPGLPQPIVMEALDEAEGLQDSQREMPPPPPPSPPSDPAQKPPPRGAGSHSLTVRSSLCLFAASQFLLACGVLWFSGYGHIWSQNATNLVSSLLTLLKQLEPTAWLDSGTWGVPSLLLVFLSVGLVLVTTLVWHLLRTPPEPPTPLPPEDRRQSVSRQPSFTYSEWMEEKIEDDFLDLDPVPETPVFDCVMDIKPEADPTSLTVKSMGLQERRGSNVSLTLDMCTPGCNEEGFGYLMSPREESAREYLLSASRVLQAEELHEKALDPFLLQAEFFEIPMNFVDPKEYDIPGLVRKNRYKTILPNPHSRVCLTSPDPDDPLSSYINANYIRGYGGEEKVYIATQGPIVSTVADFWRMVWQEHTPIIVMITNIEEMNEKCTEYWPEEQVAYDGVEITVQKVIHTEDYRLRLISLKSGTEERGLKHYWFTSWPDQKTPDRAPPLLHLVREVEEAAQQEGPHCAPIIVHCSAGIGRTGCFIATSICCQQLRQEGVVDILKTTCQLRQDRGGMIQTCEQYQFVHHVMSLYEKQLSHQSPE
#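 Material: STEP (striatal-enriched tyrosine phosphatase) enzyme, cell-free | Medium: 50 mM Bis-Tris pH 6.0 with 2.5 mM DTT and 0.005% Tween 20 | Read-out: Percent inhibition scaled to no-enzyme and uninhibited-enzyme controls, plate-pattern corrected | Signal: Fluorescence read at 480 nm ex / 540 nm em | Times: 20 min reaction, room temperature, in the dark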
# SUMO1 PPI mod: modulators of human SUMO1-mediated protein-protein interactions. SUMO1 binding to a labelled peptide, TR-FRET, 1 h. 360,000 tested, 0.33% active. AID 602429. inhibition, % at 20 µM; in the data active = inhibition above about 37%
# Target sequence (P63165 whole entry, looked up): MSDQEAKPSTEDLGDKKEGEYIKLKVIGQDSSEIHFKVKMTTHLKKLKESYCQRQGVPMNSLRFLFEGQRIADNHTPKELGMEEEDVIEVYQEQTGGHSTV
# LMPTP inh: blocks human LMPTP phosphatase | P24666 | recombinant LMPTP-A, OMFP fluorogenic substrate, fluorescence intensity | inhibition, % at 20 µM | 360,000 tested, 0.22% active | AID 651560;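 active = compounds that cut the enzyme signal by at least half of the control window in the single-dose screen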;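 also: plate controls were DMSO wells with enzyme plus substrate for no effect and substrate without enzyme for full effect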
#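 Test system: LMPTP-A phosphatase enzyme; input: 0.625 nM LMPTP-A final; reagent: OMFP substrate, 400 µM final; compound dosing: 20 µM single dose, 3% DMSO; incubation: 50 min dark incubation at room temperature; measured by: endpoint fluorescence intensity from OMFP dephosphorylation; measure: % inhibition relative to no-enzyme and uninhibited control wells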
# Scp-1 inhibitor: Scp-1 (human) phosphatase inhibition; inhibition, % at 20 µM; 340,000 tested, 0.88% active; Q9GZU7; Recombinant Scp1, phosphopeptide, malachite green phosphate absorbance;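 active = inhibition above about 50% at 20 µM, limit read from the data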;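 also: plate controls were DMSO wells with enzyme for no effect and wells lacking enzyme for full effect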
#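 Times: enzyme reaction 45 min at room temperature, colour 5 min, stabilisation 30 min. Material: SCP-1 catalytic fragment, aa 76-261. Medium: Acidic Tris acetate buffer with magnesium and detergent. Signal: colorimetric free-phosphate detection, absorbance 630 nm. Read-out basis: % inhibition of SCP-1 phosphate liberation. Reagent: Phosphorylated 17-residue peptide substrate.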
# Scp1 confirm: confirmation of human Scp-1 phosphatase inhibitors; shares compounds with Scp-1 inhibitor; recombinant SCP-1 catalytic domain, phosphate release, malachite green absorbance; inhibition, % at 20 µM; 2,500 tested, 61% active;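 also: plate controls were DMSO with enzyme for no effect and buffer wells lacking enzyme for full effect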
# Scp-1 MG ctr: counter-screen for Scp-1 inhibitors: colorimetric interference; Colorimetric interference counterscreen, malachite green absorbance 630 nm; apparent inhibition (interference), % at 20 µM; shares compounds with Scp-1 inhibitor; 2,500 tested, under 10 active;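 also: compounds added after enzyme reaction finished so only phosphate colour detection is probed; plate controls were DMSO wells with completed Scp-1 reaction for no effect and substrate wells lacking enzyme for full effect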
# Scp1 DSF: binds human Scp-1, shifting its melting temperature; shares compounds with Scp-1 inhibitor; 1,500 tested, 25% active; Recombinant SCP1, Sypro Orange thermal shift Tm; thermal shift relative to vanadate control, % at 40 µM; AID 540329;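 active = substances whose mean melting-temperature shift, as a percentage of the reference inhibitor's shift, reaches about 5.3%, limit read from the data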;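 also: 0% = Tm of DMSO wells and 100% = Tm with sodium orthovanadate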
# * = called active by the depositor; nt = no result given.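 The calls were made as follows, unless noted: active = inhibition of at least 30% at 20 µM; inactive = the rest.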
SMILES,DNMT1 inh,STEP block,SUMO1 PPI mod,LMPTP inh,Scp-1 inhibitor,Scp1 confirm,Scp-1 MG ctr,Scp1 DSF
COC(=O)C(Cc1c[nH]c2ccccc12)NC(=O)c1ccc2nc[nH]c2c1 (stereo unspecified),-1,0,6,0,-3,nt,nt,nt
CC(=O)OCC[n+]1c(C)n(-c2ccccc2)c2ccc(Cl)cc21,2,-1,-3,-2,90*,-9,-13,nt
COC(=O)[C@@]1(C)[C@H]2C(=O)N(Cc3ccccc3)C(=O)[C@H]2[C@H]2CN=C(SCC(=O)c3ccccc3)N21,-1,-1,3,2,7,nt,nt,nt
CCOc1ccc(Nc2ccc(N)c(S(=O)(=O)O)c2)cc1,87*,81*,37*,74*,84*,66*,-13,20*
C[N+]1(CN2C(=O)C3C4C=CC(C4)C3C2=O)CCCCC1 (stereo unspecified),3,-2,-3,-3,103*,89*,-7,3
COc1ccccc1CNC(=O)CSc1ccsc1[N+](=O)[O-],1,1,-25,-1,3,nt,nt,nt
Cn1c(SCC(=O)Nc2nncs2)nnc1C1CC1,50,29,18,0,79*,53*,-15,5.5*
CCCCn1c(=O)[nH]c(=O)c2c1nc(-c1ccc(-c3ccccc3)cc1)n2C,28,0,-8,-2,-1,nt,nt,nt
COc1ccc(S(=O)(=O)Nc2ccc3c(c2)C(=O)N([C@H](C)CO)C[C@H](C)[C@@H](CN(C)S(=O)(=O)c2ccccc2)O3)cc1,2,-1,3,0,-6,nt,nt,nt
COCCN(C(=O)c1ccc(-c2ccc([N+](=O)[O-])cc2)o1)c1c(N)n(CC(C)C)c(=O)[nH]c1=O,-9,-1,-37,0,-2,nt,nt,nt
CCOC(=O)C(C(=O)Nc1ccccn1)C1CCCCC1 (stereo unspecified),-2,4,-2,0,50*,77*,-10,-4
Cc1noc(C)c1S(=O)(=O)Nc1ccc2c(c1)C(=O)N([C@H](C)CO)C[C@H](C)[C@@H](CN(C)C(=O)NC1CCCCC1)O2,9,-2,7,-1,56*,21,-6,nt
Cc1nn(CCc2nn[nH]n2)c2nc(-c3ccc(Br)cc3)cc(C(F)(F)F)c12,-1,26,4,0,53*,24,-15,nt
Cc1ccccc1Cn1ccc(NC(=O)c2cc3ncc(Br)cn3n2)n1,0,-3,-5,-1,-6,nt,nt,nt
CC[n+]1c(C)cc(C)n1-c1ccccc1,-40,0,-2,0,95*,92*,-9,-7
CC(=O)c1cccc(NS(=O)(=O)N2CCOCC2)c1,0,0,2,1,-5,nt,nt,nt
CCOC(=O)C1(C)CCN1C(=O)COc1ccccc1 (stereo unspecified),16,-2,-3,-2,nt,nt,nt,nt
Cc1noc(C)c1NC(=O)N(C)C[C@H]1Oc2ccc(NS(=O)(=O)c3cn(C)cn3)cc2C(=O)N([C@H](C)CO)C[C@@H]1C,6,0,2,-1,64*,3,-9,nt
CCOc1ccc2c(c1)[N+](C)(C)C(C)(C)C=C2C,-4,-1,2,0,48,nt,nt,nt
N#Cc1c(SCC(=O)Nc2cccc(F)c2)sc2c(O)cc(=O)[nH]c12,29,12,7,26,58*,60*,-10,7.7*
C[C@@H]1CN([C@H](C)CO)C(=O)c2cc(NC(=O)c3ccncc3)ccc2O[C@@H]1CN(C)C(=O)Nc1ccccc1,6,-1,-4,-2,94*,61*,-14,-10
CSc1nnc(-c2ccc(NC(=O)CCc3ccccc3)cc2)n1C,8,-4,1,-2,102*,-5,-16,nt
COc1ccc(OC)c(N=c2ssnc2Cl)c1,-12,0,6,34,-1,nt,nt,nt
Cc1cc(=O)oc2cc(NC(=O)c3cc(F)ccc3F)ccc12,18,19,17,17,86*,62*,-12,-29
O=C(Cc1ccc(Br)cc1)NNC(=O)Nc1ccc(Cl)cc1,26,1,3,0,63*,62*,-3,4
SMILES,DNMT1 inh,STEP block,SUMO1 PPI mod,LMPTP inh,Scp-1 inhibitor,Scp1 confirm,Scp-1 MG ctr,Scp1 DSF
CC1CCC(C(C)C)C(OCC[N+](C)(C)C)C1 (stereo unspecified),5,-2,2,-3,58*,-10,-10,nt
O=C(NCC1CCCO1)c1ccc(-c2ccccc2Cl)o1 (stereo unspecified),-2,0,-9,-1,-6,nt,nt,nt
COc1cccc(-c2nc(-c3ccc(NC(=O)c4cccnc4)cc3)no2)c1,-10,-2,2,0,5,nt,nt,nt
CCn1c2ccccc2c2nnc(SCC(=O)c3c(N)n(C)c(=O)n(C)c3=O)nc21,-17,12,6,-1,63*,-3,-10,nt
N#CCC(=O)N/N=C/c1ccc(Sc2nc3ccccc3s2)o1,8,0,-15,1,99*,81*,-11,8.1*
O=C(Nc1ccc(Cl)cc1)Nc1cccnc1,-1,-3,0,1,0,nt,nt,nt
CCCCNC(=O)C1c2ccccc2OCC(=O)N1CCOC (stereo unspecified),nt,nt,1,-2,nt,nt,nt,nt
Cc1cc(C)n2nc(SC(C)C(=O)N(C)C3CCCCC3)nc2n1 (stereo unspecified),0,2,-2,-1,-15,nt,nt,nt
CCc1cc2c(cc3c(=O)n(CC(=O)N4CCN(C)CC4)ncn32)s1,1,-1,-11,0,-6,nt,nt,nt
O=Nc1c(-c2cccc([N+](=O)[O-])c2)nc2ncccn12,0,1,-25,0,nt,nt,nt,nt
CC1CCCCN1S(=O)(=O)c1cccc2nonc12 (stereo unspecified),0,-2,-34,1,-4,nt,nt,nt
O=C(CSc1nc(-c2ccc(F)cc2)nc2ccc(F)cc12)Nc1cccc(C(=O)O)c1,-1,24,-5,45,72*,75*,-11,2
COc1ccc(-n2nc(C(=O)Nc3nc4ccc(OC)cc4s3)c3ccccc3c2=O)cc1,25,4,-1,5,68*,-9,-10,nt
Nc1ccc2nc(SCC(=O)Nc3ccc(N4CCOCC4)c(Cl)c3)sc2c1,-10,-3,4,0,97*,-1,-5,nt
